The source of these data is ChEMBL document CHEMBL4130626, “α-Arylidene Diacylglycerol-Lactones (DAG-Lactones) as Selective Ras Guanine-Releasing Protein 3 (RasGRP3) Ligands” (J Med Chem, 2018).

As usually defined, the EC50 is the concentration that produces a half-maximal response. As usually defined, the Ki is a dissociation constant, usually derived from enzyme kinetics or from competition with a known ligand.

The species named for assay [1] is Homo sapiens. Description: Selectivity ratio of Ki for GST-tagged PKCalpha C1 domain to Ki for human RasGRP3 overexpressed in HEK-293 cells.
In assay [2] the target is Protein kinase C delta type (Homo sapiens, UniProt Q05655). Kind of assay: Activation of PKCdelta (unknown origin) expressed in HEK293 cells harboring GFP-tagged RasGRP3 assessed as phosphorylation at ser299 residues after 30 mins by immunoblot method. Format: cell-based. The gist of the method:
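Cells are GFP-RasGRP3-transfected HEK293, grown in EMEM + 10% FBS. Exposed 30 min at 37 °C, 5% CO2, to half-log concentrations up to 10 µM, 1000 nM PMA or DMSO. Lysed in RIPA with protease and phosphatase inhibitors. 50 µg protein run on 10% SDS-PAGE and blotted for phospho-PKCδ S299; anti-GFP used as loading control. Signal normalised to 1000 nM PMA. EC50 is the mean of n = 3.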
(A western blot detects proteins with antibodies after separation by electrophoresis.)

Assay [3] addresses T1, Ras guanyl-releasing protein 3 (Homo sapiens, UniProt Q8IV61).
T1 sequence (Q8IV61 whole entry): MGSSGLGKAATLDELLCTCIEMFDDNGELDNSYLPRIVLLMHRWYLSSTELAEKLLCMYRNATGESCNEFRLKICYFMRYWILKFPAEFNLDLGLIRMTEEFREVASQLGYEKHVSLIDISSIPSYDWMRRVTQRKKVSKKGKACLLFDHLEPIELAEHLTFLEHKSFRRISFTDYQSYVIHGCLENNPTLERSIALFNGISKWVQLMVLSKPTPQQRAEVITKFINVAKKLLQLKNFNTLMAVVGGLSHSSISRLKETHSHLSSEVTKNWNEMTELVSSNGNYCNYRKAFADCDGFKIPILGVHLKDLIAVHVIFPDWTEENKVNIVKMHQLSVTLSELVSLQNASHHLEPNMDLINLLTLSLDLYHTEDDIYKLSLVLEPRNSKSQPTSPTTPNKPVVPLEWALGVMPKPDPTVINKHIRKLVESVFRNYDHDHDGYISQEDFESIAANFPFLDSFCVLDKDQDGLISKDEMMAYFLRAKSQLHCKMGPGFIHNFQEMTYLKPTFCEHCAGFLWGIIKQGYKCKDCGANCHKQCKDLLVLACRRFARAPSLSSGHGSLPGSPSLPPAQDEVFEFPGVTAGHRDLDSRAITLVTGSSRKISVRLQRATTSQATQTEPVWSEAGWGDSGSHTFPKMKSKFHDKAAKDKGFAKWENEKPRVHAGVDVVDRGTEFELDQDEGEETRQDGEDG
Description: Activation of GFP-tagged RasGRP3 (unknown origin) expressed in HEK293 cells after 30 mins by immunoblot method. Format: cell-based. The procedure, abridged: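 HEK293 cells grown in EMEM + 10% FBS, transfected after 48 h with GFP-RasGRP3 (Lipofectamine Plus). Treated 30 min at 37 °C, 5% CO2, with half-log increasing concentrations up to 10 µM, 1000 nM PMA or DMSO. Active Ras pulled down from lysates on Raf1-RBD agarose (60 min, 4 °C), immunoblotted with anti-Pan-Ras. Band intensity normalised to 1000 nM PMA. EC50 is the mean of n = 3.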

For assay [4], the species on record is Homo sapiens. Kind of assay: Selectivity ratio of EC50 for PKCdelta (unknown origin) expressed in HEK293 cells harboring GFP-tagged RasGRP3 to EC50 for GFP-tagged RasGRP3 (unknown origin) expressed in HEK293 cells. The class given is cell-based. The gist of the method: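 One EC50 comes from PKCδ S299 phosphorylation on immunoblot, the other from Ras-GTP pulled down on Raf1-RBD. Both signals normalised to 1000 nM PMA. EC50s above 10 µM are extrapolated.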

Assay [5] has as its target T1, Ras guanyl-releasing protein 3. Description: Displacement of [3H]PDBu from full length MBP-tagged human RasGRP3 expressed in Escherichia coli BL21 (DE3) after 5 mins by scintillation counting. The gist of the method:
(§1)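 Competition of [3H]PDBu binding by polyethylene glycol precipitation, with 100 µg/ml phosphatidylserine and ≤0.003% Triton X-100, 5 min at 37 °C. Proteins: full-length purified human PKCα, PKCε; full-length RasGRP1; MBP-RasGRP3 from E. coli BL21(DE3) induced with 0.3 mM IPTG 6 h at room temperature. Ki mean ± SEM of ≥2 experiments, triplicate points.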
(Loss of bound radioactivity is the signal in a displacement assay; it reports binding, not function.)

Assay [6] addresses T2, Protein kinase C epsilon type (Homo sapiens, UniProt Q02156).
T2 sequence (Q02156 whole entry): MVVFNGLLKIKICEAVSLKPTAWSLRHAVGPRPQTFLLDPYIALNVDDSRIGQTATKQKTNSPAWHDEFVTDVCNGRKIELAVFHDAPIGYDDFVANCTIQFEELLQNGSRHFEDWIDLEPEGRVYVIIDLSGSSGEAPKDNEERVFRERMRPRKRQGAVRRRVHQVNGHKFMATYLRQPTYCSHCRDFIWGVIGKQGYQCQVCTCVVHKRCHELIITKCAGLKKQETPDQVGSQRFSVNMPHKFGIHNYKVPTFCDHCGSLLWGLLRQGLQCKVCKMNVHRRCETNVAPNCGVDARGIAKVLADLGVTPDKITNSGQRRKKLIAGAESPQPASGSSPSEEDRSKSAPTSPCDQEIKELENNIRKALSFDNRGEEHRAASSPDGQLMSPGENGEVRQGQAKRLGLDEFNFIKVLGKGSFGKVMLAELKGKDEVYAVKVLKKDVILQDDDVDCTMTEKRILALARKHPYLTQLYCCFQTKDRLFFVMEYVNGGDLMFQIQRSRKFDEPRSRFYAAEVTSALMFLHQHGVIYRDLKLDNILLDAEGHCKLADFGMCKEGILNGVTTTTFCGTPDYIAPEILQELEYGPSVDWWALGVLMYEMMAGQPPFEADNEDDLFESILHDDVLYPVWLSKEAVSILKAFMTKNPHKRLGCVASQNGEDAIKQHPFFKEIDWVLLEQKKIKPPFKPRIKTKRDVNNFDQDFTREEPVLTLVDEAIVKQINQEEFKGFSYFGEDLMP
Description: Displacement of [3H]PDBu from full length recombinant human PKCepsilon expressed in baculovirus expression system after 5 mins by scintillation counting. The procedure, abridged: as §1

Assay [7] has as its target Protein kinase C alpha type (Homo sapiens, UniProt P17252). Kind of assay: Displacement of [3H]PDBu from full length recombinant human PKCalpha expressed in baculovirus expression system after 5 mins by scintillation counting. The procedure, abridged:
as §1

Chain of Protein kinase C delta type (Q05655 whole entry): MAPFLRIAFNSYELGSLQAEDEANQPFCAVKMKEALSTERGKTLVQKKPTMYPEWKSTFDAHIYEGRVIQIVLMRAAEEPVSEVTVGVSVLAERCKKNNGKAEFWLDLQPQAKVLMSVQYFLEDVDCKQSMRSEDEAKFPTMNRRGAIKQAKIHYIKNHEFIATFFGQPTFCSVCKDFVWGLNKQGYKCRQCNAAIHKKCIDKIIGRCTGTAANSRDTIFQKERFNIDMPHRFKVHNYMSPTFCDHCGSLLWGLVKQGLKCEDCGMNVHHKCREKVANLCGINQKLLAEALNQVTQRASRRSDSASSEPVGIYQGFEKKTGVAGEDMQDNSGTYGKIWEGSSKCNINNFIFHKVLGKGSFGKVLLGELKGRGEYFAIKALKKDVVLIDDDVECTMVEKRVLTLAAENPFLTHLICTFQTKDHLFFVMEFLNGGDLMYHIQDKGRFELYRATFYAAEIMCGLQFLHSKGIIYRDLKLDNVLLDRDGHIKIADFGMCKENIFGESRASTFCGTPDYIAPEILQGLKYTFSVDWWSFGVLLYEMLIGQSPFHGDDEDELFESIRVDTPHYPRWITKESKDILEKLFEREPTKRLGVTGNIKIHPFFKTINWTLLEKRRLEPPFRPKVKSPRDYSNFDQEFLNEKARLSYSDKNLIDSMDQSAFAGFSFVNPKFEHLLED

Take `COc1ccc(C(=O)OCC2(CO)C/C(=C\c3ccc([N+](=O)[O-])cc3)C(=O)O2)cc1` (stereo not drawn): the Ratio Ki in the assay listed under Homo sapiens [1] worked out at 20.
Same read-out and setting: under `CN(C)c1ccc(C(=O)OCC2(CO)C/C(=C\c3ccc([N+](=O)[O-])cc3)C(=O)O2)cc1` (stereo not drawn) stands 90.
For the compound `CCCCCCCCCCCCCC(=O)O[C@@H]1[C@@H](C)[C@@]2(O)[C@@H](C=C(CO)C[C@]3(O)C(=O)C(C)=C[C@@H]23)[C@@H]2C(C)(C)[C@]12OC(C)=O` [PHORBOL MYRISTATE ACETATE], the 50% effective concentration (EC50) in assay [2] was 290 nM; in assay [3], 82 nM. In addition, the Ratio EC50 in the assay filed under Homo sapiens [4] amounted to 3.5.
As for `CN(C)c1ccc(/C=C2\CC(CO)(COC(=O)C(C)(C)C)OC2=O)cc1` (stereo not drawn), the inhibitory constant (Ki) in assay [5] worked out at 1.07 nM; in assay [6] it was 7.87 nM; in assay [7], 65.9 nM.
